Experimental data reported in ChEMBL document CHEMBL1649384, “Synthesis and antiproliferative activity of novel symmetrical alkylthio- and alkylseleno-imidocarbamates” (Eur J Med Chem, 2011).

Experiments:
MCF7 [1] = assay: Cytotoxicity against human MCF7 cells after 72 hrs by MTT assay; assay type: functional; settings: MCF7, 72 h
Outline: (§1)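 Cells seeded per well: Hep-G2 1×10⁴, HT-29 4×10³, K-562 4×10³, MCF-7 1.2×10⁴, MCF-10A 7×10³, PC-3 2×10³. MCF-10A were grown in supplemented MEBM at 37 °C, 5% CO₂. Five concentrations were tested between 0.01 and 100, with 72 h exposure. Formazan was read by A590. GI₅₀ was taken relative to untreated controls, from at least three independent experiments.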

HT-29 [2] = assay: Cytotoxicity against human HT-29 cells after 72 hrs by MTT assay; assay type: functional; settings: HT-29, 72 h; for CC50: read-out: LC50 (the source's name); outline: as §1
K562 = assay: Cytotoxicity against human K562 cells after 72 hrs by MTT assay; assay type: functional; settings: K562, 72 h; for CC50: read-out: LC50 (the source's name); outline: as §1
HepG2 = assay: Cytotoxicity against human HepG2 cells after 72 hrs by MTT assay; assay type: functional; settings: HepG2, 72 h; outline: as §1
PC-3 [3] = assay: Cytotoxicity against human PC3 cells after 72 hrs by MTT assay; assay type: functional; settings: PC-3, 72 h; for CC50: read-out: LC50 (the source's name); outline: as §1
[4] = Cytotoxicity against human MCF10A cells after 72 hrs by MTT assay; assay type: cell-based, MCF-10A; outline: as §1
PC-3 [5] = assay: Cytotoxicity against human PC3 cells after 72 hrs by CV method; assay type: functional; settings: PC-3, 72 h
Outline: (§2)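 Crystal violet check of the MTT data: eight concentrations between 0.01 and 100, with 72 h exposure. Cells were fixed in 4% formaldehyde for at least 20 min, then stained with 0.1% crystal violet for 30 min. GI₅₀ is the concentration halving growth relative to untreated controls.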

HT-29 [6] = assay: Cytotoxicity against human HT-29 cells after 72 hrs by CV method; assay type: functional; settings: HT-29, 72 h; outline: as §2
MCF7 [7] = assay: Induction of apoptosis in human MCF7 cells assessed as apoptotic cells at 15 uM after 24 hrs by TUNEL assay; assay type: functional
Outline: (§3)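 TUNEL (Apo-Direct) on MCF-7 cells treated with compound or vehicle, with camptothecin as positive control. Cells were fixed in paraformaldehyde and then ethanol, labelled with FITC-dUTP for 1 h at 37 °C, counterstained with PI/RNase, and analysed by flow cytometry. Read-out is % apoptotic cells, mean ± SEM of three independent experiments in duplicate wells.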

MCF7 [8] = assay: Induction of apoptosis in human MCF7 cells assessed as apoptotic cells at 15 uM after 48 hrs by TUNEL assay; assay type: functional; outline: as §3
MCF7 [9] = assay: Induction of apoptosis in human MCF7 cells assessed as accumulation at subG1 phase at 15 uM after 24 hrs by DNA flow cytometric assay; assay type: functional
Outline: (§4)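 Exponentially growing MCF-7 cells were given compound or vehicle, with camptothecin as positive control. Cells were fixed in 1% paraformaldehyde in PBS pH 7.4 on ice for 1 h, then in 70% ethanol at −20 °C for 30 min. They were stained with PI/RNase for 30 min at RT in the dark. DNA content was measured by flow cytometry as % of total cells. Mean ± SEM of three independent experiments, duplicate wells.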

MCF7 [10] = assay: Induction of apoptosis in human MCF7 cells assessed as accumulation at G0/G1 phase at 15 uM after 24 hrs by DNA flow cytometric assay; assay type: functional; outline: as §4
MCF7 [11] = assay: Induction of apoptosis in human MCF7 cells assessed as accumulation at S phase at 15 uM after 24 hrs by DNA flow cytometric assay; assay type: functional; outline: as §4
MCF7 [12] = assay: Induction of apoptosis in human MCF7 cells assessed as accumulation at G2/M phase at 15 uM after 24 hrs by DNA flow cytometric assay; assay type: functional; outline: as §4
MCF7 [13] = assay: Induction of apoptosis in human MCF7 cells assessed as accumulation at subG1 phase at 15 uM after 48 hrs by DNA flow cytometric assay; assay type: functional; outline: as §4
MCF7 [14] = assay: Induction of apoptosis in human MCF7 cells assessed as accumulation at G0/G1 phase at 15 uM after 48 hrs by DNA flow cytometric assay; assay type: functional; outline: as §4
MCF7 [15] = assay: Induction of apoptosis in human MCF7 cells assessed as accumulation at S phase at 15 uM after 48 hrs by DNA flow cytometric assay; assay type: functional; outline: as §4
MCF7 [16] = assay: Induction of apoptosis in human MCF7 cells assessed as accumulation at G2/M phase at 15 uM after 48 hrs by DNA flow cytometric assay; assay type: functional; outline: as §4

Structure (SMILES) | GI50 (MCF7 [1]) [µM] | TGI (MCF7 [1]) [µM] | GI50 (HT-29 [2]) [µM] | TGI (HT-29 [2]) [µM] | CC50 (HT-29 [2]) [µM] | GI50 (K562) [µM] | TGI (K562) [µM] | CC50 (K562) [µM] | GI50 (PC-3 [3]) [µM] | TGI (PC-3 [3]) [µM] | CC50 (PC-3 [3]) [µM] | Activity (MCF7 [7]) [%] | Activity (MCF7 [8]) [%] | Activity (MCF7 [9]) [%] | Activity (MCF7 [10]) [%] | Activity (MCF7 [11]) [%] | Activity (MCF7 [12]) [%] | Activity (MCF7 [13]) [%] | Activity (MCF7 [14]) [%] | Activity (MCF7 [15]) [%] | also measured
C[Se]/C(=N\C(=O)c1cccs1)NC(=O)c1cccs1 | 0.0034 | 5.64 | 0.00034 | > 100 | > 100 | 6.07 | > 100 | > 100 | 1.34 | 63 | > 100 | 29.35 | 71.08 | 9.31 | 45.32 | 18.3 | 23.85 | 14.14 | 35.25 | 25.21 | LC50 (MCF7 [1]): > 100 µM; GI50 (HepG2): 0.63 µM; TGI (HepG2): 1.5 µM; CC50 (HepG2; read-out: LC50 (the source's name)): 12.5 µM; GI50 at 72 h ([4]; MCF10A cells): 9.26 µM; LC50 ([4]; mcf-10a, 72 h): 73.51 µM; TGI ([4]; mcf-10a, 72 h): 41.14 µM; GI50 (PC-3 [5]): 0.63 µM; GI50 (HT-29 [6]): 9 µM; Activity (MCF7 [16]): 22.74%
CC[C@@]1(O)C(=O)OCc2c1cc1n(c2=O)Cc2cc3ccccc3nc2-1 [CAMPTOTHECIN] | 0.01 | 0.16 | 0.05 | 31.6 | 31.6 | 0.06 | 50.1 | > 100 | 0.06 | > 100 | > 100 | 21.25 | 71.45 | 10.92 | 65.62 | 10.4 | 11.51 | 25.73 | 41.61 | 16.91 | Activity (MCF7 [16]): 15.15%
